Assay results gathered from unrelated publications.
Compare with care: the assays were run in different laboratories.
MAL12: Alpha-glucosidase MAL12 (MAL12, Saccharomyces cerevisiae S288c, UniProt P53341)

Cc1cc([N+](=O)[O-])ccc1NC(=O)Cn1cc(CSc2nc3ccccc3cc2/C=N/NC(N)=S)nn1 gave an IC50 of 307 µM (MAL12; enzyme activity, inhibitor).
With C[C@@H]1O[C@@H](O[C@H]2[C@H](O)[C@@H](O)[C@H](OC[C@H]3O[C@@H](OC(=O)[C@]45CCC(C)(C)C[C@H]4C4=CC[C@@H]6[C@@]7(C)CC[C@H](O[C@@H]8OC[C@H](O)[C@H](O)[C@H]8O)[C@@](C)(CO)[C@@H]7CC[C@@]6(C)[C@]4(C)CC5)[C@H](O)[C@@H](O)[C@@H]3O)O[C@@H]2CO)[C@H](O)[C@H](O)[C@H]1O the IC50 was 1.65 µM (MAL12; enzyme activity, inhibitor).
With Cc1cccc(C)c1NC(=O)Cn1cc(CSc2nc3ccccc3cc2/C=N/NC(N)=S)nn1 the IC50 was 150 µM (MAL12; enzyme activity, inhibitor).
The IC50 of C[C@@H]1O[C@@H](O[C@H]2[C@H](O[C@H]3CC[C@@]4(C)[C@@H](CC[C@]5(C)[C@@H]4CC=C4[C@@H]6CC(C)(C)CC[C@]6(C(=O)O[C@@H]6O[C@H](CO[C@@H]7O[C@H](CO)[C@@H](O[C@@H]8O[C@@H](C)[C@H](O)[C@@H](O)[C@H]8O)[C@H](O)[C@H]7O)[C@@H](O)[C@H](O)[C@H]6O)CC[C@]45C)[C@]3(C)CO)OC[C@H](O)[C@@H]2O)[C@H](O)[C@H](O)[C@H]1O is reported as 1.78 µM (MAL12; enzyme activity, inhibitor).
With Cc1cccc(NC(=O)Cn2cc(CSc3nc4ccccc4cc3/C=N/NC(N)=S)nn2)c1C the IC50 was 247 µM (MAL12; enzyme activity, inhibitor).
CC1(CN)CCN(c2cnc3c(Sc4ccncc4Cl)n[nH]c3n2)CC1 has an IC50 of over 100 µM (Tyrosine-protein phosphatase non-receptor type 1 (PTPN1, Homo sapiens, UniProt P18031); enzyme activity, inhibitor).
Cc1ccc(NC(=O)Cn2cc(CSc3nc4ccccc4cc3/C=N/NC(N)=S)nn2)cc1 gave an IC50 of 490 µM (MAL12; enzyme activity, inhibitor).
COc1ccc(NC(=O)Cn2cc(COc3ccc(C(c4c(O)c5ccccc5oc4=O)c4c(O)c5ccccc5oc4=O)cc3OC)nn2)c(OC)c1 has an IC50 of 52 µM (MAL12; enzyme activity, inhibitor, absorbance).
The IC50 of Cc1ccc2oc(=O)cc(NCCO)c2c1 is reported as 331 µM (Alpha-1A adrenergic receptor (ADRA1A, Homo sapiens, UniProt P35348, I178V); calcium signal, antagonist).
With C[C@@H]1O[C@@H](O[C@H]2[C@H](O[C@H]3CC[C@@]4(C)[C@@H](CC[C@]5(C)[C@@H]4CC=C4[C@@H]6CC(C)(C)CC[C@]6(C(=O)O)CC[C@]45C)[C@]3(C)CO)OC[C@H](O)[C@@H]2O)[C@H](O)[C@H](O)[C@H]1O the IC50 was 0.6 µM (MAL12; enzyme activity, inhibitor).
Cc1cccc(NC(=O)Cn2cc(CSc3nc4ccccc4cc3/C=N/NC(N)=S)nn2)c1 gave an IC50 of 247 µM (MAL12; enzyme activity, inhibitor).
For COc1cc(C(c2c(O)c3ccccc3oc2=O)c2c(O)c3ccccc3oc2=O)ccc1OCc1cn(CC(=O)Nc2ccccc2F)nn1, the IC50 was 61.4 µM (MAL12; enzyme activity, inhibitor, absorbance).
C[C@@H]1O[C@@H](O[C@H]2[C@H](O)[C@@H](O)[C@H](OC[C@H]3O[C@@H](OC(=O)[C@]45CCC(C)(C)C[C@H]4C4=CC[C@@H]6[C@@]7(C)CC[C@H](O[C@@H]8OC[C@H](O)[C@H](O)[C@H]8O)C(C)(C)[C@@H]7CC[C@@]6(C)[C@]4(C)CC5)[C@H](O)[C@@H](O)[C@@H]3O)O[C@@H]2CO)[C@H](O)[C@H](O)[C@H]1O gave an IC50 of 0.89 µM (MAL12; enzyme activity, inhibitor).
Cc1ccc2[nH]c(=O)c(CNC3CCCCC3)cc2c1 gave an IC50 of 1.62 µM (Alpha-1A adrenergic receptor (ADRA1A, Homo sapiens, UniProt P35348, I178V/M292L); calcium signal, antagonist).
C[C@@H]1O[C@@H](O[C@H]2[C@H](O[C@H]3CC[C@@]4(C)[C@@H](CC[C@]5(C)[C@@H]4CC=C4[C@@H]6CC(C)(C)CC[C@]6(C(=O)O[C@@H]6O[C@H](CO[C@@H]7O[C@H](CO)[C@@H](O)[C@H](O)[C@H]7O)[C@@H](O)[C@H](O)[C@H]6O)CC[C@]45C)[C@]3(C)CO)OC[C@H](O)[C@@H]2O)[C@H](O)[C@H](O)[C@H]1O has an IC50 of 1.74 µM (MAL12; enzyme activity, inhibitor).
With COc1cc(C(c2c(O)c3ccccc3oc2=O)c2c(O)c3ccccc3oc2=O)ccc1OCc1cn(CC(=O)Nc2ccccc2C)nn1 the IC50 was 50.2 µM (MAL12; enzyme activity, inhibitor, absorbance).
The IC50 of Nc1ncnc2c1ncn2[C@@H]1O[C@H](CO)[C@@H](O)[C@H]1O is reported as over 1000 µM (Solute carrier family 22 member 6 (SLC22A6, Homo sapiens, UniProt Q4U2R8); transporter uptake, inhibitor, radiometric; oocytes).
For COc1cc(C(c2c(O)c3ccccc3oc2=O)c2c(O)c3ccccc3oc2=O)ccc1OCc1cn(CC(=O)Nc2ccc([N+](=O)[O-])cc2)nn1, the IC50 was 12.2 µM (MAL12; enzyme activity, inhibitor, absorbance).
With NC(=S)N/N=C/c1cc2ccccc2nc1SCc1cn(CC(=O)Nc2ccc(O)cc2)nn1 the IC50 was 311 µM (MAL12; enzyme activity, inhibitor).
COc1cc(C(c2c(O)c3ccccc3oc2=O)c2c(O)c3ccccc3oc2=O)ccc1OCc1cn(CC(=O)Nc2ccc(Br)cc2)nn1 gave an IC50 of 81.7 µM (MAL12; enzyme activity, inhibitor, absorbance).
The IC50 of CCOC(=O)[C@H]1O[C@@H]1C(=O)N[C@@H](CC(C)C)C(=O)NCCC(C)C is reported as 19.1 µM (Cathepsin S (CTSS, Homo sapiens, UniProt P25774); enzyme activity, inhibitor, fluorescence).
